Sampled rows, rich in hits. Any-hit rate of the full collection: about 12%.
Autophagy HCS = alters autophagy in cells; MEF GFP-LC3 puncta imaging; test concentration mostly 10 µM; 190,000 compounds, 0.98% hits; calls only at 10 µM (by protocol); AID 463193;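 active = percentage of spot-positive cells more than 3 SD above its plate mean, without a fluorescence outlier flag or 80% toxicity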;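 also: spot-positive cell cutoff set from DMSO-treated cells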
L major viab = reduces viability of Leishmania major promastigotes; resazurin fluorescence viability; inhibition, % at 10 µM; 200,000 compounds, 9% hits; AID 1063; in the data active = inhibition above about 50%;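 also: promastigotes grown with compound for 44 hours at 28 °C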
Dynein cargo inh = dynein cargo transport inhibition; 3617.4 mouse cells, GR-EGFP nuclear translocation imaging; test concentration mostly 20 µM; stimulated with dexamethasone, 1 µM; hits give low values; AID 1381; z-score, hits read low; 220,000 compounds, 0.47% hits;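 active = plate z-score of nuclear minus cytoplasmic receptor signal below a set negative limit, without overly bright fluorescence or cell loss, cut at about -3.5 in these data, passing the limit was not always enough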;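 also: z-score of nuclear minus cytoplasmic ring GR-EGFP intensity difference per well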
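medium = tetracycline-free induction medium containing charcoal-stripped FBS | probe or stimulus = dexamethasone, 1.0 µM final | timing = 48 h induction, then 1 h compound, then 30 min agonist, 37 °C | detection = automated 10x imaging of fixed Hoechst-stained cells | read-out basis = nuclear versus cytoplasmic GR-EGFP signal, averaged per well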
CHOP inhibitor = inhibitors of CHOP induction in ER stress response | CHO-K1 CHOP-promoter luciferase, tunicamycin-induced, 15-18 h | 220,000 compounds, 3.8% hits | AID 2732 | inhibition, % at 10 µM;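 active = compounds that reduced the stress-induced luciferase reporter signal by more than about 70% of percent inhibition, limit read from the data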;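 also: 0% = tunicamycin plus vehicle and 100% = wells without tunicamycin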
MT stabilize HCS = microtubule stabilization, imaging screen. HeLa tubulin immunostaining HCS, 24 h; share of cells brighter than vehicle mean+2SD. % tubulin-high responders, % at 10 µM. 200,000 compounds, 0.83% hits. AID 2205;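 active = plate Z-score above 3 for both tubulin-high and condensed-nucleus cell shares, with cell loss under 80%, at 10 µM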;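 also: anti alpha tubulin signal scored within the nucleus-defined area of each cell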
bCat nuc transl = modulators of beta-catenin nuclear translocation; HeLa beta-catenin nuclear translocation, immunofluorescence imaging; nuclear translocation activity, % at 5 µM; 190,000 compounds, 0.3% hits; AID 1665;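 active = nuclear translocation activity above 50% at 5 µM, with a well cell count of 50 or more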;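 also: per-cell ratio of nuclear to cytoplasmic median beta-catenin stain intensity; plate controls were DMSO negative control for no effect and GSK-3 inhibitor IX positive control for full effect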
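Assay system: human HeLa cells, native beta-catenin; doses: 5 µM primary, 0.02–20 µM confirmation; incubation: compound treatment 24 h, 37°C, 5% CO2; technique: fluorescence imaging of beta-catenin antibody stain plus DAPI; measure: % activation, nuclear-to-cytoplasmic median beta-catenin signal ratio per cell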
CHOP inh conf = confirmation of CHOP induction inhibitors; shares compounds with CHOP inhibitor; CHO-CHOP promoter luciferase reporter, tunicamycin-induced, luminescence; inhibition, % at 10 µM; 2,100 compounds, 45% hits; AID 504437;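 active = mean of three repeat readings of reporter signal inhibition above a set limit, cut at about 70% in these data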;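 also: 0% = tunicamycin plus vehicle and 100% = wells lacking tunicamycin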
Active calls of the source: *.

Screening CC1CCc2c(sc(NC(=O)CN3CCN(C(=O)c4ccco4)CC3)c2C#N)C1 (stereo unspecified) returned Autophagy HCS inactive, L major viab 28, Dynein cargo inh -0.4, CHOP inhibitor 39, MT stabilize HCS 2 and bCat nuc transl 5.
`CCC(=O)NNC(=O)c1c(O)c2ccccc2[nH]c1=O` gave Autophagy HCS inactive, L major viab -4, Dynein cargo inh -0.66, CHOP inhibitor 22, MT stabilize HCS 3 and bCat nuc transl -3.
Screening CCN(C(=O)CC(C)C)c1nnc(Cn2nnc3ccccc32)s1 returned Autophagy HCS inactive, L major viab 13, Dynein cargo inh 0.4, CHOP inhibitor 13, MT stabilize HCS 4 and bCat nuc transl -1.
Cc1cccc(C)c1-n1c(C)nn(CC2CC2)c1=O was read as Autophagy HCS inactive, L major viab -3, Dynein cargo inh -1.1, CHOP inhibitor 4, MT stabilize HCS 6 and bCat nuc transl -3.
Screening COc1cccc2cc(/C(=N/O)c3ccc(Br)cc3)oc12 returned Autophagy HCS inactive, L major viab -6, Dynein cargo inh 0.66, CHOP inhibitor 106*, MT stabilize HCS 6, bCat nuc transl 3 and CHOP inh conf 20.
For O=C(/C=C/c1cccc(C(F)(F)F)c1)Nc1cccc(C(F)(F)F)c1 the results were Autophagy HCS inactive, L major viab 96*, Dynein cargo inh 0.069, CHOP inhibitor 97*, MT stabilize HCS 2, bCat nuc transl 1 and CHOP inh conf 100*.
`O=C(Nc1ccccn1)c1cc(-c2cccc(Cl)c2)nc2ccccc12` gave Autophagy HCS inactive, L major viab 16, Dynein cargo inh 0.75, CHOP inhibitor 26, MT stabilize HCS 5 and bCat nuc transl 0.
CCOc1cc(CNc2ccc(O)cc2)ccc1OCc1ccc(Cl)cc1Cl was read as Autophagy HCS inactive, L major viab 42, Dynein cargo inh 0.18, CHOP inhibitor 103*, MT stabilize HCS 1, bCat nuc transl 8 and CHOP inh conf 112*.
Cc1ccc(OCC(=O)Nc2ccc3c(c2)OCCO3)cc1C was read as Autophagy HCS inactive, L major viab 1, Dynein cargo inh -0.61, CHOP inhibitor 16, MT stabilize HCS 1 and bCat nuc transl -2.
COc1ccc(NC(=O)CC2C(=O)N(c3ccc(F)cc3)C(=S)N2NC(=O)c2ccc(Cl)cc2)cc1 (stereo unspecified) was read as Autophagy HCS inactive, L major viab 3, Dynein cargo inh -1.1, CHOP inhibitor 106*, MT stabilize HCS 1 and CHOP inh conf 43.
For CC(=O)C1=C(C)NC(SCC(=O)c2ccc(-c3ccccc3)cc2)=C(C#N)C1c1cccnc1 (stereo unspecified) the results were Autophagy HCS active, L major viab 30, Dynein cargo inh -2.3, CHOP inhibitor 97*, MT stabilize HCS 4, bCat nuc transl 1 and CHOP inh conf 21.
For O=C1c2cccc3c([N+](=O)[O-])ccc(c23)C(=O)N1Cc1cccnc1 the results were Autophagy HCS inactive, L major viab 100*, Dynein cargo inh -0.34, CHOP inhibitor 110*, MT stabilize HCS 4, bCat nuc transl -1 and CHOP inh conf -203.
NC(=O)CC(NC(=O)Cc1cccc2ccccc12)c1ccc(NCc2ccccc2)c([N+](=O)[O-])c1 (stereo unspecified) was read as Dynein cargo inh -1.3, CHOP inhibitor 101*, bCat nuc transl 0 and CHOP inh conf 91*.
Screening O=C(/C=C/c1ccccc1)NC1CCCc2ccccc21 (stereo unspecified) returned Autophagy HCS inactive, L major viab 6, Dynein cargo inh 1.3, CHOP inhibitor -5, MT stabilize HCS 3 and bCat nuc transl -1.
`COc1ccc(CC2(CO)CCN(CC3=Cc4cc(Cl)ccc4OC3)CC2)cc1` gave Autophagy HCS inactive, L major viab 89*, Dynein cargo inh 1.7, CHOP inhibitor 102*, MT stabilize HCS 2, bCat nuc transl 1 and CHOP inh conf 105*.

Compound activity from PubChem BioAssay.
